Measured values: ChEMBL document CHEMBL1132300, “1,3-Disubstituted benzazepines as novel, potent, selective neuropeptide Y Y1 receptor antagonists” (J Med Chem, 1999)

Target: T1, Neuropeptide Y receptor type 1 (Homo sapiens, UniProt P25929)
T1 sequence (P25929 whole entry): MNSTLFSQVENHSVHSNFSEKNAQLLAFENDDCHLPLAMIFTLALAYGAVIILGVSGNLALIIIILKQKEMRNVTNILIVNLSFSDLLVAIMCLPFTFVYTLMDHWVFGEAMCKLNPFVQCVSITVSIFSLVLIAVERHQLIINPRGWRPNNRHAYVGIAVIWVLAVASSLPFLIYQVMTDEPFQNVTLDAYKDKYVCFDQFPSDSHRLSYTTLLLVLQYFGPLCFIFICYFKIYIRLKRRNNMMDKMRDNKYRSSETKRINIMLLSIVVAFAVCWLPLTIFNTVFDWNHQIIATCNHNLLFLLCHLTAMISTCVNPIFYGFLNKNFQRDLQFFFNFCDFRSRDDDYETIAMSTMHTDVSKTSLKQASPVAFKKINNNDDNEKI
Test: In vitro binding affinity towards Neuropeptide Y receptor type 1 was determined as potency to displace [125I]-peptide YY binding to human neuroblastoma SK-N-MC cells
Format: cell-based
Outline: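 Intact SK-N-MC cells grown 2 days, washed with HEPES (20 mM)-buffered Hank's solution pH 7.4 plus 1% BSA, then incubated with 0.1 nM [125I]PYY and varying concentrations of unlabeled compound at 37 °C for 60 min. Washed twice with ice-cold buffer, lysed in 1 N NaOH, gamma-counted. Nonspecific binding defined with 10^-6 M NPY.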

Compound	Ki
C/N=C(/Nc1ccc(O)cc1)NC1CCc2ccccc2N(Cc2cccc(NC(=O)NC(C)C)c2)C1=O (stereo not drawn)	7.3 nM
CC(C)NC(=O)Nc1cccc(CN2C(=O)C(NC(=O)Nc3ccc4ncccc4c3)CCc3ccccc32)c1 (stereo not drawn)	56 nM
O=C(Nc1ccccc1)NC1CCc2ccccc2N(Cc2cccc(NC(=O)N3CCOCC3)c2)C1=O (stereo not drawn)	> 10000 nM
CC(C)NC(=O)Nc1cccc(CN2C(=O)C(N=C(Nc3ccc(O)cc3)NC(C)C)CCc3ccccc32)c1 (stereo not drawn)	36 nM
CC(C)NC(=O)Nc1cccc(CN2C(=O)C(NC(=O)Nc3ccccn3)CCc3ccccc32)c1 (stereo not drawn)	240 nM
CC(C)NC(=O)Nc1cccc(CN2C(=O)C(NC(=O)Nc3ccc(-c4ccccc4)cc3)CCc3ccccc32)c1 (stereo not drawn)	610 nM
CC(C)NC(=O)Nc1cccc(CN2C(=O)C(NC(=O)Nc3ccc4ocnc4c3)CCc3ccccc32)c1 (stereo not drawn)	17 nM
CC(C)NC(=O)Nc1cccc(CN2C(=O)C(NC(=O)Oc3ccccc3)CCc3ccccc32)c1 (stereo not drawn)	2100 nM
CC(C)NC(=O)Nc1cccc(CN2C(=O)C(CNC(=O)Nc3ccccc3)CCc3ccccc32)c1 (stereo not drawn)	1400 nM
CC(C)NC(=O)Nc1cccc(CN2C(=O)C(COC(=O)Nc3ccccc3)CCc3ccccc32)c1 (stereo not drawn)	4100 nM
CC(C)NC(=O)Nc1cccc(CN2C(=O)C(NC(=O)Nc3ccc4c(c3)OCO4)CCc3ccccc32)c1 (stereo not drawn)	28 nM
CC(C)NC(=O)Nc1cccc(CN2C(=O)C(NC(=O)Nc3cc[nH]n3)CCc3ccccc32)c1 (stereo not drawn)	> 10000 nM
CC(C)NC(=O)Nc1cccc(CN2C(=O)C(OC(=O)Nc3ccccc3)CCc3ccccc32)c1 (stereo not drawn)	450 nM
CC(C)NC(=O)Nc1cccc(CN2C(=O)C(NC(=O)Nc3ccc4ccsc4c3)CCc3ccccc32)c1 (stereo not drawn)	7.8 nM
CC(C)NC(=O)Cc1cccc(CN2C(=O)C(NC(=O)Nc3ccccc3)CCc3ccccc32)c1 (stereo not drawn)	3800 nM
CC(C)NC(=O)Nc1cccc(CN2C(=O)C(NC(=O)Nc3ccc([N+](=O)[O-])cc3)CCc3ccccc32)c1 (stereo not drawn)	88 nM
CC(C)NC(=O)Nc1cccc(CN2C(=O)C(NC(=O)Nc3ccccc3)CCCc3ccccc32)c1 (stereo not drawn)	56 nM
CC(C)NC(=O)Nc1cccc(CN2C(=O)C(NC(=O)Nc3ccc4[nH]ncc4c3)CCc3ccccc32)c1 (stereo not drawn)	26 nM
CC(C)NC(=O)Nc1cccc(CN2C(=O)C(NC(=O)Nc3ccc4c(c3)C(=O)N(C)C4=O)CCc3ccccc32)c1 (stereo not drawn)	780 nM
O=C(Nc1ccccc1)NC1CCc2ccccc2N(Cc2cccc(NC(=O)Oc3ccccc3)c2)C1=O (stereo not drawn)	> 10000 nM
CC(C)NC(=O)Nc1cccc(CN2C(=O)C(NC(=O)Nc3ccccc3F)CCc3ccccc32)c1 (stereo not drawn)	7.6 nM

Compound	Ki
O=C(Nc1cccc(CN2C(=O)C(NC(=O)Nc3ccccc3)CCc3ccccc32)c1)NC1CC1 (stereo not drawn)	910 nM
CNC(=O)Nc1cccc(CN2C(=O)C(NC(=O)Nc3ccccc3)CCc3ccccc32)c1 (stereo not drawn)	7300 nM
CC(C)NC(=O)Nc1cccc(CN2C(=O)C(/N=C(\N)Nc3ccc(O)cc3)CCc3ccccc32)c1 (stereo not drawn)	2.9 nM
CC(C)NC(=O)Nc1cccc(CN2C(=O)C(NC(=O)Nc3ccc4sccc4c3)CCc3ccccc32)c1 (stereo not drawn)	13 nM
CC(C)NC(=O)Nc1cccc(CN2C(=O)C(NC(=O)Nc3ccccc3)COc3ccccc32)c1 (stereo not drawn)	470 nM
CC(C)NC(=O)Nc1cccc(CN2C(=O)C(NC(=O)Nc3ccc4c(c3)OCCO4)CCc3ccccc32)c1 (stereo not drawn)	18 nM
C/N=C(/Nc1ccccc1)NC1CCc2ccccc2N(Cc2cccc(NC(=O)NC(C)C)c2)C1=O (stereo not drawn)	15 nM
O=C(Nc1ccccc1)Nc1cccc(CN2C(=O)C(NC(=O)Nc3ccccc3)CCc3ccccc32)c1 (stereo not drawn)	> 10000 nM
COc1ccc(NC(=O)NC2CCc3ccccc3N(Cc3cccc(NC(=O)NC(C)C)c3)C2=O)cc1 (stereo not drawn)	80 nM
CC(C)NC(=O)Nc1cccc(CN2C(=O)C(NS(=O)(=O)c3ccccc3)CCc3ccccc32)c1 (stereo not drawn)	5500 nM
CC(C)NC(=O)Nc1nc(CN2C(=O)C(NC(=O)Nc3ccc(F)cc3F)CCc3ccccc32)cs1 (stereo not drawn)	> 10000 nM
CC(C)NC(=O)Nc1cccc(CN2C(=O)C(NC(=O)Nc3ccc(N(C)C)cc3)CCc3ccccc32)c1 (stereo not drawn)	66 nM
CC(C)NC(=O)Nc1cccc(CN2C(=O)C(NC(=O)Nc3nc4ccccc4s3)CCc3ccccc32)c1 (stereo not drawn)	690 nM
CC(C)NC(=O)Nc1cccc(CN2C(=O)C(NC(=O)Nc3ccc(O)cc3)CCc3ccccc32)c1 (stereo not drawn)	82 nM
CC(C)NC(=O)Nc1cccc(CN2C(=O)C(NC(=O)Nc3ccc4[nH]ccc4c3)CCc3ccccc32)c1 (stereo not drawn)	18 nM
COC(=O)Nc1cccc(CN2C(=O)C(NC(=O)Nc3ccccc3)CCc3ccccc32)c1 (stereo not drawn)	> 10 nM
CC(C)NC(=O)Nc1cccc(CN2C(=O)C(NC(=O)Nc3cc(F)cc(F)c3)CCc3ccccc32)c1 (stereo not drawn)	86 nM
CC(C)NC(=O)Nc1cccc(CN2C(=O)C(NC(=O)Nc3ccc(F)cc3F)CCc3ccccc32)c1 (stereo not drawn)	7.8 nM
CC(C)OC(=O)Nc1cccc(CN2C(=O)C(NC(=O)Nc3ccccc3)CCc3ccccc32)c1 (stereo not drawn)	690 nM
CC(C)NC(=O)Nc1cccc(CN2C(=O)C(NC(=O)Nc3ccc4scnc4c3)CCc3ccccc32)c1 (stereo not drawn)	24 nM
CC(C)NC(=O)Nc1cccc(CN2C(=O)C(N=C(NCCO)Nc3ccc(O)cc3)CCc3ccccc32)c1 (stereo not drawn)	65 nM

Compound	Ki
CC(C)NC(=O)Nc1cccc(CN2C(=O)C(NC(=O)Nc3ccc4c(c3)CCC4)CCc3ccccc32)c1 (stereo not drawn)	17 nM
CC(C)NC(=O)Nc1cccc(CN2C(=O)C(NC(=O)Nc3ccncc3)CCc3ccccc32)c1 (stereo not drawn)	83 nM
CC(C)NC(=O)Nc1cccc(CN2C(=O)C(NC(=O)Nc3ccc4ccoc4c3)CCc3ccccc32)c1 (stereo not drawn)	7.8 nM
CC(C)NC(=O)Nc1cccc(CN2C(=O)C(NC(=O)Nc3ccc4c(c3)C(=O)NC4=O)CCc3ccccc32)c1 (stereo not drawn)	25 nM
CC(C)NC(=O)Nc1cccc(CN2C(=O)C(NC(=O)c3ccccc3)CCc3ccccc32)c1 (stereo not drawn)	> 10000 nM
CC(C)NC(=O)Nc1cccc(CN2C(=O)C(NC(=O)Nc3cccc(F)c3F)CCc3ccccc32)c1 (stereo not drawn)	100 nM
CC(C)(C)OC(=O)Nc1cccc(CN2C(=O)C(NC(=O)Nc3ccccc3)CCc3ccccc32)c1 (stereo not drawn)	1200 nM
CC(C)NC(=O)Nc1cccc(CN2C(=O)C(NC(=O)Nc3ccc(Cl)cc3)CCc3ccccc32)c1 (stereo not drawn)	71 nM
CC(C)CNC(=O)Nc1cccc(CN2C(=O)C(NC(=O)Nc3ccccc3)CCc3ccccc32)c1 (stereo not drawn)	140 nM
CN(C(=O)OC(C)(C)C)c1cccc(CN2C(=O)C(NC(=O)Nc3ccccc3)CCc3ccccc32)c1 (stereo not drawn)	> 10000 nM
CC(C)NC(=O)Nc1cccc(CN2C(=O)C(NC(=O)Nc3nccs3)CCc3ccccc32)c1 (stereo not drawn)	160 nM
CC(C)(C)NC(=O)Nc1cccc(CN2C(=O)C(NC(=O)Nc3ccccc3)CCc3ccccc32)c1 (stereo not drawn)	75 nM
CC(C)NC(=O)Nc1cccc(CN2C(=O)C(NC(=O)Nc3ccccc3)CCc3ccccc32)c1 (stereo not drawn)	43 nM
CC(C)NC(=O)Nc1cccc(CN2C(=O)C(NC(=O)Nc3ccc(N)cc3)CCc3ccccc32)c1 (stereo not drawn)	200 nM
CC(C)NC(=O)Nc1cccc(CN2C(=O)C(NC(=O)Nc3cnc4ccccc4c3)CCc3ccccc32)c1 (stereo not drawn)	140 nM
CC(C)NC(=O)Nc1cccc(CN2C(=O)C(NC(=O)Nc3ccc4ncsc4c3)CCc3ccccc32)c1 (stereo not drawn)	5.1 nM
Nc1cccc(CN2C(=O)C(NC(=O)Nc3ccccc3)CCc3ccccc32)c1 (stereo not drawn)	> 10000 nM
CC(C)NC(=O)Nc1cccc(CN2CCCCC(NC(=O)Nc3ccccc3)C2=O)c1 (stereo not drawn)	7000 nM
CC(C)NC(=O)Nc1cccc(CN2C(=O)C(NC(=O)Nc3ccc(F)cc3)CCc3ccccc32)c1 (stereo not drawn)	29 nM
CC(C)NC(=O)Nc1cccc(CN2C(=O)C(NC(=O)Nc3nncs3)CCc3ccccc32)c1 (stereo not drawn)	150 nM
NC(=O)Nc1cccc(CN2C(=O)C(NC(=O)Nc3ccccc3)CCc3ccccc32)c1 (stereo not drawn)	> 10000 nM
